What all share (type): ADME, organism-based, Macaca mulatta
The nature of data set [1]: Drug level in normal rhesus monkey parietal cortex assessed as standard uptake value at 152.9 MBq, iv after 47.5 mins by microPET. Conditions: in vivo.
Data set [2] is described as follows: Drug level in normal rhesus monkey frontal cortex assessed as standard uptake value at 152.9 MBq, iv after 85 mins by microPET. Particulars: in vivo. The method in brief: (§1)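 Single normal rhesus monkey; tracer given iv via the vena saphena, 1 day apart from the other tracer injections. Dynamic μPET ran 90 min (5×60 s, 5×120 s, 9×300 s, 3×600 s). Images were reconstructed by filtered back projection with a RAMP filter. Regional time-activity curves were expressed as SUV.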

A short description of data set [3]: Drug level in normal rhesus monkey pons assessed as standard uptake value at 152.9 MBq, iv after 85 mins by microPET. Conditions: in vivo.
Data set [4] in a line: Drug level in normal rhesus monkey thalamus assessed as standard uptake value at 152.9 MBq, iv after 17.5 mins by microPET. Conditions: in vivo.
Data set [5] can be described thus: Drug level in normal rhesus monkey parietal cortex assessed as standard uptake value at 152.9 MBq, iv after 10 mins by microPET. Conditions: in vivo.
A short description of data set [6]: Drug level in normal rhesus monkey parietal cortex assessed as standard uptake value at 152.9 MBq, iv after 8 mins by microPET. Particulars: in vivo.
Data set [7] can be described thus: Drug level in normal rhesus monkey pons assessed as standard uptake value at 152.9 MBq, iv after 12 mins by microPET. Particulars: in vivo, 0.2 h.
Data set [8] in a line: Drug level in normal rhesus monkey frontal cortex assessed as standard uptake value at 152.9 MBq, iv after 37.5 mins by microPET. Conditions: in vivo, 0.625 h. The method in brief: as §1
The nature of data set [9]: Drug level in normal rhesus monkey frontal cortex assessed as standard uptake value at 152.9 MBq, iv after 2.5 mins by microPET. Conditions: in vivo. The essentials: as §1
Data set [10] in a line: Drug level in normal rhesus monkey white matter assessed as standard uptake value at 109.4 MBq, iv after 9.5 mins by microPET. Conditions: in vivo.
Data set [11] can be described thus: Drug level in normal rhesus monkey frontal cortex assessed as standard uptake value at 109.4 MBq, iv after 9.5 mins by microPET. Conditions: in vivo.
Data set [12] can be described thus: Drug level in normal rhesus monkey thalamus assessed as standard uptake value at 109.4 MBq, iv after 42.5 mins by microPET. Particulars: in vivo.
The nature of data set [13]: Drug level in normal rhesus monkey cerebellum assessed as standard uptake value at 109.4 MBq, iv after 12.5 mins by microPET. Conditions: in vivo.
Data set [14] can be described thus: Drug level in normal rhesus monkey white matter assessed as standard uptake value at 109.4 MBq, iv after 117 mins by microPET. Conditions: in vivo, 1.95 h.
Data set [15] can be described thus: Drug level in normal rhesus monkey frontal cortex assessed as standard uptake value at 109.4 MBq, iv after 93 mins by microPET. Particulars: in vivo, 1.55 h.
A short description of data set [16]: Drug level in normal rhesus monkey pons assessed as standard uptake value at 109.4 MBq, iv after 87 mins by microPET. Particulars: in vivo, 1.45 h.
Data set [17] can be described thus: Drug level in normal rhesus monkey white matter assessed as standard uptake value at 109.4 MBq, iv after 27.5 mins by microPET. Conditions: in vivo.
A short description of data set [18]: Drug level in normal rhesus monkey parietal cortex assessed as standard uptake value at 109.4 MBq, iv after 111 mins by microPET. Conditions: in vivo.
Data set [19] is described as follows: Drug level in normal rhesus monkey cerebellum assessed as standard uptake value at 109.4 MBq, iv after 75 mins by microPET. Conditions: in vivo, 1.25 h. The method in brief: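 One normal rhesus monkey received each tracer via the vena saphena, with 1 day between injections. Dynamic μPET ran 180 min for 18F tracers (5×60 s, 5×120 s, 9×300 s, 12×600 s) and 90 min for the 11C tracer (5×60 s, 5×120 s, 9×300 s, 3×600 s). Filtered back-projection reconstruction (RAMP filter) was used. Time-activity curves were drawn to give regional SUV.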

The nature of data set [20]: Drug level in normal rhesus monkey parietal cortex assessed as standard uptake value at 109.4 MBq, iv after 0.375 mins by microPET. Conditions: in vivo, 22 s.
Data set [21] is described as follows: Drug level in normal rhesus monkey parietal cortex assessed as standard uptake value at 96.3 MBq, iv after 27.5 mins by microPET. Conditions: in vivo.
The nature of data set [22]: Drug level in normal rhesus monkey frontal cortex assessed as standard uptake value at 96.3 MBq, iv after 3.5 mins by microPET. Conditions: in vivo.
Data set [23] can be described thus: Drug level in normal rhesus monkey frontal cortex assessed as standard uptake value at 96.3 MBq, iv after 115 mins by microPET. Particulars: in vivo.
Data set [24] in a line: Drug level in normal rhesus monkey frontal cortex assessed as standard uptake value at 96.3 MBq, iv after 12 mins by microPET. Particulars: in vivo, 0.2 h.
The nature of data set [25]: Drug level in normal rhesus monkey thalamus assessed as standard uptake value at 96.3 MBq, iv after 17.5 mins by microPET. Particulars: in vivo.
Data set [26] is described as follows: Drug level in normal rhesus monkey parietal cortex assessed as standard uptake value at 96.3 MBq, iv after 22.5 mins by microPET. Particulars: in vivo, 0.375 h.
The nature of data set [27]: Drug level in normal rhesus monkey cerebellum assessed as standard uptake value at 96.3 MBq, iv after 135 mins by microPET. Conditions: in vivo, 2.25 h. The method in brief: (§2)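 One normal rhesus monkey, each tracer given iv via the vena saphena (81.2, 96.3 or 109.4 MBq), with 1 day between tracer injections. Dynamic brain μPET over 180 min used frames of 5 × 60 s, 5 × 120 s, 9 × 300 s and 12 × 600 s. Images were reconstructed by filtered back projection with a RAMP filter. Regional time-activity curves were expressed as SUV.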

Data set [28] can be described thus: Drug level in normal rhesus monkey frontal cortex assessed as standard uptake value at 96.3 MBq, iv after 8 mins by microPET. Conditions: in vivo.
Data set [29] can be described thus: Drug level in normal rhesus monkey white matter assessed as standard uptake value at 81.2 MBq, iv after 10 mins by microPET. Conditions: in vivo.
The nature of data set [30]: Drug level in normal rhesus monkey white matter assessed as standard uptake value at 81.2 MBq, iv after 17.5 mins by microPET. Conditions: in vivo.
The nature of data set [31]: Drug level in normal rhesus monkey pons assessed as standard uptake value at 81.2 MBq, iv after 14 mins by microPET. Conditions: in vivo.
A short description of data set [32]: Drug level in normal rhesus monkey parietal cortex assessed as standard uptake value at 81.2 MBq, iv after 27.5 mins by microPET. Conditions: in vivo.
Data set [33] can be described thus: Drug level in normal rhesus monkey cerebellum assessed as standard uptake value at 81.2 MBq, iv after 4.5 mins by microPET. Conditions: in vivo, 0.075 h. The method in brief:
as §2

The nature of data set [34]: Drug level in normal rhesus monkey frontal cortex assessed as standard uptake value at 81.2 MBq, iv after 17.5 mins by microPET. Particulars: in vivo.
The nature of data set [35]: Drug level in normal rhesus monkey thalamus assessed as standard uptake value at 81.2 MBq, iv after 1.5 mins by microPET. Particulars: in vivo, 0.025 h.
Data set [36] in a line: Drug level in normal rhesus monkey frontal cortex assessed as standard uptake value at 81.2 MBq, iv after 10 mins by microPET. Particulars: in vivo. The method in brief: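 Single normal rhesus monkey; each tracer given iv via the vena saphena, with 1 day between tracer injections. Dynamic μPET ran 180 min (5×60 s, 5×120 s, 9×300 s, 12×600 s). Images were reconstructed by filtered back projection with a RAMP filter. Regional time-activity curves were expressed as SUV.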

SMILES strings stand for the structures.

For the compound `[11CH3]Nc1ccc(-c2nc3ccc(O)cc3s2)cc1` [PITTSBURGH COMPOUND B], the SUV in [1] was 0.862; in [2], 0.625; in [3], 0.718; in data set [4], 2.159; in data set [5] it was 2.18; in data set [6], 2.207. For the same compound, the SUV in data set [7] is 2.117; in data set [8] it was 0.912; in [9] it was 1.133.
As for `Nc1ccc2nc(-c3ccc([18F])cc3)sc2c1`, the SUV in data set [10] was determined as 2.99; in data set [11] it was 5.43; in [12], 5.55; in [13], 5.33; in data set [14], 3.71; in data set [15], 4.25. The SUV in data set [16] came to 4.84; in [17], 3.2; in data set [18] it was 3.59; in data set [19], 2.92; in data set [20], 0.34.
For the compound `CN(C)c1ccc2nc(-c3ccc([18F])cc3)sc2c1`, the SUV came out at 1.99 in [21]; 1.39 in data set [22]; 1.66 in [23]; 1.99 in data set [24]; 2.3 in data set [25]; 2.09 in [26]. Besides, the SUV in data set [27] came out at 0.94; in data set [28] it was 1.98.
For `CNc1ccc2nc(-c3ccc([18F])cc3)sc2c1`, the SUV in data set [29] is recorded as 3.524; in [30] it was 3.647; in data set [31], 4.757; in data set [32], 4.303; in data set [33] it was 2.964; in [34], 5.789. Further, the SUV was 2.705 in data set [35] and 5.813 in [36].
